According to ChEMBL document CHEMBL1151760, “Novel high-affinity and selective biaromatic 4-substituted gamma-hydroxybutyric acid (GHB) analogues as GHB ligands: design, synthesis, and binding studies” (J Med Chem, 2008):

Experiments:
[1] = biological target: GHB high-affinity binding site (Rattus norvegicus); assay: Displacement of [3H]NCS-382 from GHB high-affinity binding site in rat brain homogenate
[2] = Displacement of [3H]muscimol from GABAA receptor in rat brain synaptic membranes; format: cell membranes, Membrane
Method in brief: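 Washed synaptic membranes from adult male Sprague-Dawley rat cortex and central hemispheres in 50 mM Tris-HCl pH 7.4. 100 µg protein was incubated with 5 nM [3H]muscimol and 0.1 mM displacer at 0 °C for 60 min. Nonspecific binding was set with 1 mM GABA. Bound counts were read by filtration and scintillation. Triplicates, at least two independent experiments.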

[3] = Displacement of [3H]GABA from GABAB receptor in rat brain synaptic membranes; format: cell membranes, Membrane
Method in brief: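 Adult male Sprague-Dawley rat cortex and central hemisphere synaptic membranes, thawed and washed four times by homogenization in 50 mM Tris-HCl pH 7.4 and 48000g spins at 4 °C. 200 µg protein was incubated with 5 nM [3H]GABA, 40 µM isoguvacine to saturate GABAA sites, and 0.1 mM displacer in Tris-HCl with 2.5 mM CaCl2, pH 7.4, for 45 min at 25 °C. Nonspecific binding was set with 0.1 mM baclofen. Bound counts were read by filtration and scintillation.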

Structure (SMILES)	Ki [1]	pKi [1]	IC50 [2]	IC50 [3]
O=C(O)CCC(=O)c1ccc(Cc2ccccc2)cc1	15 µM	4.83	–	–
O=C(O)CCC(=O)c1ccc(CCc2ccccc2)cc1	8.8 µM	5.07	–	–
O=C([O-])CCC(O)c1ccc(/C=C/c2ccccn2)cc1.[Li+] (stereo unspecified)	0.23 µM	6.67	–	–
O=C([O-])CCC(O)c1ccc(/C=C/c2cccc(Cl)c2)cc1.[Li+] (stereo unspecified)	0.079 µM	7.11	–	–
COc1ccc(/C=C/c2ccc(C(O)CCC(=O)[O-])cc2)cc1.[Li+] (stereo unspecified)	0.18 µM	6.75	–	–
O=C([O-])CCC(O)c1ccc(/C=C/c2ccncc2)cc1.[Li+] (stereo unspecified)	0.34 µM	6.49	–	–
Cc1ncsc1/C=C/c1ccc(C(O)CCC(=O)[O-])cc1.[Li+] (stereo unspecified)	0.25 µM	6.62	–	–
O=C(O)CCCc1ccc(CCc2ccccc2)cc1	1.2 µM	6.01	–	–
O=C([O-])CCC(O)c1ccc(/C=C/c2ccccc2)cc1.[Li+] (stereo unspecified)	0.16 µM	6.79	> 100 µM	> 100 µM
O=C([O-])CCC(O)c1ccc(/C=C/c2ccccc2Cl)cc1.[Li+] (stereo unspecified)	0.054 µM	7.28	–	–
O=C(O)CCC(=O)c1ccc(Br)cc1	17 µM	4.61	–	–
O=C([O-])CC[C@H](O)c1ccc(OCc2ccccc2I)cc1.[Li+]	0.22 µM	6.66	–	–
O=C(O)CCC(O)c1ccc(OCc2cccc(Br)c2)cc1 (racemic)	0.051 µM	7.32	–	–
O=C([O-])CCC(O)c1ccc(OCc2ccccc2F)cc1.[Li+] (racemic)	0.041 µM	7.39	–	–
O=C([O-])CCC(O)c1ccc(OCc2ccco2)cc1.[Li+] (racemic)	0.2 µM	6.72	–	–
O=C([O-])CCC(O)c1ccc(OCc2ccc(Br)cc2)cc1.[Li+] (racemic)	0.034 µM	7.48	–	–
O=C([O-])CCC(O)c1ccc(OCc2ccc(F)cc2)cc1.[Li+] (racemic)	0.093 µM	7.03	–	–
O=C([O-])CCC(O)c1ccc(OCc2cccs2)cc1.[Li+] (racemic)	0.096 µM	7.03	–	–
O=C([O-])CCC(O)c1ccc(OCc2cccc(F)c2)cc1.[Li+] (racemic)	0.063 µM	7.22	–	–
O=C([O-])CCC(O)c1ccc(-c2ccccc2)cc1.[Li+] (racemic)	0.44 µM	6.36	–	–
O=C([O-])CCC(O)c1ccc(Cc2ccccc2)cc1.[Li+] (racemic)	0.12 µM	6.94	–	–
O=C([O-])CCC(O)c1ccc(CCc2ccccc2)cc1.[Li+] (racemic)	0.075 µM	7.13	> 100 µM	> 100 µM
O=C([O-])CCC(O)c1ccc(OCc2ccccc2Br)cc1.[Li+] (racemic)	0.053 µM	7.28	–	–
O=C([O-])CCC(O)c1ccc(OCc2ccccc2)cc1.[Li+] (racemic)	0.11 µM	6.96	> 100 µM	> 100 µM
O=C([O-])CCC(O)c1ccc(OCc2cccc(I)c2)cc1.[Li+] (racemic)	0.075 µM	7.12	–	–
O=C([O-])CCC(O)c1ccc(OCc2ccc(I)cc2)cc1.[Li+] (racemic)	0.062 µM	7.21	–	–
O=C([O-])CCC(O)c1ccc(OCc2ccccc2I)cc1.[Li+] (racemic)	0.06 µM	7.22	> 100 µM	> 100 µM
O=C([O-])CC[C@@H](O)c1ccc(OCc2ccccc2I)cc1.[Li+] (racemic)	0.022 µM	7.68	–	–
O=C([O-])CCC(O)c1ccc(Br)cc1.[Li+] (racemic)	1.1 µM	5.96	–	–
